Measurements pooled from the literature.
Each line is one published result; the experiments were not run side by side.

SMILES	assay	system	setting	measurement	value
COc1cc2nc3n(c(=O)c2cc1Cl)CC[C@@H]1[C@@H]3CCCN1CC1COC1	shake flask	aqueous buffer	1 h, pH 7.4	logD	2.3
C[C@H]1Oc2cc(cnc2N)-c2c(nn(C)c2C#N)CN(C)C(=O)c2ccc(F)cc21		bovine, serum		fraction unbound	0.98
CCOc1ccc2ccc(=O)oc2c1	metabolic stability	male Sprague-Dawley rat, hepatocytes	1 µM	hepatocyte CLint	52.8 µL/min/10⁶ cells
O=c1ccc2ccc(O)cc2o1	metabolic stability	Sprague-Dawley rat, hepatocytes	1 µM	hepatocyte CLint	61 µL/min/10⁶ cells
Cc1c(N(C)C)ccc2cc(C(=O)NS(=O)(=O)c3ccccc3-c3ccccc3)oc12			pH 7.5	logD	2.1
O=C(O)Cc1ccccc1Nc1c(Cl)cccc1Cl	metabolic stability	Sprague-Dawley rat, hepatocytes	0.5 µM, pH 7.4	hepatocyte CLint	66 µL/min/10⁶ cells
C=C(F)C(=O)N1CCN(c2nc(OC[C@@H]3CCCN3C)nc3c2CCN(c2cccc4cccc(Cl)c24)C3)C[C@@H]1CC#N	potentiometric		pH 7.4	logD	3.6
O=C1CC[C@H](N2Cc3cc(N4CCN(CC5CCN(c6ccc([C@@H]7c8ccc(O)cc8CC[C@@H]7c7ccccc7)cc6)CC5)CC4)ccc3C2=O)C(=O)N1	metabolic stability	Sprague-Dawley rat, hepatocytes	1 µM	hepatocyte CLint	8.4 µL/min/10⁶ cells
O=c1ccc2ccc(O)cc2o1	metabolic stability	rat, liver microsomes		scaled CLint	1030 mL/min/kg
CCn1cc(C)c2c([C@H](N)c3ccc(C(F)(F)F)nc3)n(C)nc2c1=O	metabolic stability	male Sprague-Dawley rat, hepatocytes	0.5 µM, pH 7.4	hepatocyte CLint	1.9 µL/min/10⁶ cells
Cc1ccc(Cn2cc(C(=O)NN)c(=O)c3cc(Oc4ccccc4)ccc32)cc1	shake flask	PBS	2 h, pH 7.4	logD	2
COCCc1ccc(OCC(O)CNC(C)C)cc1 (stereo not drawn)	metabolic stability	Sprague-Dawley rat, hepatocytes	0.5 µM, pH 7.4	hepatocyte CLint	35 µL/min/10⁶ cells
Cc1c(C(=O)O)ccc2c3n(nc12)[C@@H]1[C@H](C3)N(CC2CC2)[C@@]2(C(=O)Nc3cc(Cl)ccc32)[C@H]1c1cccc(Cl)c1F		bovine, serum		fraction unbound	0.045
CCn1ccc2c([C@](O)(c3cnc(C(F)(F)F)c(Cl)c3)C3CC3)n(C)nc2c1=O	metabolic stability	male Sprague-Dawley rat, hepatocytes	0.5 µM, pH 7.4	hepatocyte CLint	3.3 µL/min/10⁶ cells
CC(/C=C/C=C(\C)C(=O)O)=C\C=C\C=C(C)\C=C\C=C(/C)C(=O)O	shake flask	PBS	2 h, pH 7.4	logD	0.7
